Measured values taken from ChEMBL document CHEMBL1150203, “Antimicrobial diterpenes of Croton sonderianus, 1. Hardwickic and 3,4-secotrachylobanoic acids” (1991).
Values after ≈ are worked out from the molar mass of the structure shown. Structures can show the parent of a compound that is named as a salt. Active and inactive are the calls of the source. The calls are words filed in the database; no cut-off is given here.

Key:
Candida albicans [1] = assay: Antifungal activity against Candida albicans ATCC 10231 at 1 mg/ml after 48 hrs by agar-well diffusion assay; type: functional; conditions: ATCC 10231, 48 h, read-out: IZ
Outline: (§1)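 Fungi and yeasts streaked on mycophil agar from broth culture diluted 1:10 in sterile water; 100 μl of compound at 1 mg/ml placed in 11 mm cork-borer wells; plates held at 30°. Inhibition zone width (mm) recorded at 48 and 72 h and coded – to ++++ (1–2, 3–6, 7–12, >13 mm); amphotericin B positive control.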

Bacillus subtilis [2] = assay: Antibacterial activity against Bacillus subtilis ATCC 6633 at 1 mg/ml after 48 hrs by agar-well diffusion assay; type: functional; conditions: ATCC 6633, 48 h, read-out: IZ
Outline: (§2)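 Agar-well diffusion on eugon agar, bacteria streaked by quadrant method from broth culture diluted 1:10 in sterile water; 11 mm wells given 100 μl of compound at 1 mg/ml; 37° incubation. Zone width (mm) read at 24 and 48 h, coded –, + (1–2), ++ (3–6), +++ (7–12), ++++ (>13); streptomycin sulfate positive control.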

Trametes sanguinea [3] = assay: Antifungal activity against Polyporus sanguineus ATCC 16422 at 1 mg/ml after 48 hrs by agar-well diffusion assay; type: functional; outline: as §1
Candida albicans [4] = assay: Antifungal activity against Candida albicans ATCC 10231 at 1 mg/ml after 72 hrs by agar-well diffusion assay; type: functional; conditions: ATCC 10231, 72 h, read-out: IZ; outline: as §1
Aspergillus niger [5] = assay: Antifungal activity against Aspergillus niger ATCC 16888 at 1 mg/ml after 48 hrs by agar-well diffusion assay; type: functional; outline: as §1
Saccharomyces cerevisiae [6] = assay: Antifungal activity against Saccharomyces cerevisiae ATCC 9763 at 1 mg/ml after 48 hrs by agar-well diffusion assay; type: functional; outline: as §1
Pseudomonas aeruginosa [7] = assay: Antibacterial activity against Pseudomonas aeruginosa ATCC 15442 at 1 mg/ml after 24 hrs by agar-well diffusion assay; type: functional; outline: as §2
[8] = tested on: Trichophyton mentagrophytes; assay: Antifungal activity against Trichophyton mentagrophytes ATCC 9972 at 1 mg/ml after 48 hrs by agar-well diffusion assay; type: functional; conditions: for zone of inhibition at 1000 µg/mL: ATCC 9972, 48 h, read-out: IZ; outline: as §1
Pseudomonas aeruginosa [9] = assay: Antibacterial activity against Pseudomonas aeruginosa ATCC 15442 at 1 mg/ml after 48 hrs by agar-well diffusion assay; type: functional; outline: as §2
Saccharomyces cerevisiae [10] = assay: Antifungal activity against Saccharomyces cerevisiae ATCC 9763 at 1 mg/ml after 72 hrs by agar-well diffusion assay; type: functional; outline: as §1
[11] = tested on: Trichophyton mentagrophytes; assay: Antifungal activity against Trichophyton mentagrophytes ATCC 9972 at 1 mg/ml after 72 hrs by agar-well diffusion assay; type: functional; conditions: for zone of inhibition at 1000 µg/mL: ATCC 9972, 72 h, read-out: IZ; outline: as §1
Escherichia coli [12] = assay: Antibacterial activity against Escherichia coli ATCC 10536 at 1 mg/ml after 48 hrs by agar-well diffusion assay; type: functional; outline: as §2
[13] = tested on: Mycolicibacterium smegmatis; assay: Antibacterial activity against Mycobacterium smegmatis ATCC 607 at 1 mg/ml after 48 hrs by agar-well diffusion assay; conditions: ATCC 607, 48 h, read-out: IZ
Escherichia coli [14] = assay: Antibacterial activity against Escherichia coli ATCC 10536 at 1 mg/ml after 24 hrs by agar-well diffusion assay; type: functional; outline: as §2
Staphylococcus aureus [15] = assay: Antibacterial activity against Staphylococcus aureus ATCC 6538 at 1 mg/ml after 24 hrs by agar-well diffusion assay; type: functional; conditions: for zone of inhibition at 1000 µg/mL: ATCC 6538, 24 h, read-out: IZ; outline: as §2
Bacillus subtilis [16] = assay: Antibacterial activity against Bacillus subtilis ATCC 6633 at 1 mg/ml after 24 hrs by agar-well diffusion assay; type: functional; conditions: ATCC 6633, 24 h, read-out: IZ; outline: as §2
Helminthosporium [17] = assay: Antifungal activity against Helminthosporium ATCC 4671 at 1 mg/ml after 48 hrs by agar-well diffusion assay; type: functional; conditions: for zone of inhibition at 1000 µg/mL: ATCC 4671, 48 h, read-out: IZ; outline: as §1
Trametes sanguinea [18] = assay: Antifungal activity against Polyporus sanguineus ATCC 16422 at 1 mg/ml after 72 hrs by agar-well diffusion assay; type: functional; outline: as §1
Staphylococcus aureus [19] = assay: Antibacterial activity against Staphylococcus aureus ATCC 6538 at 1 mg/ml after 48 hrs by agar-well diffusion assay; type: functional; conditions: for zone of inhibition at 1000 µg/mL: ATCC 6538, 48 h, read-out: IZ; outline: as §2
Helminthosporium [20] = assay: Antifungal activity against Helminthosporium ATCC 4671 at 1 mg/ml after 72 hrs by agar-well diffusion assay; type: functional; conditions: for zone of inhibition at 1000 µg/mL: ATCC 4671, 72 h, read-out: IZ; outline: as §1
Aspergillus niger [21] = assay: Antifungal activity against Aspergillus niger ATCC 16888 at 1 mg/ml after 72 hrs by agar-well diffusion assay; type: functional; outline: as §1
[22] = tested on: Mycolicibacterium smegmatis; assay: Antibacterial activity against Mycobacterium smegmatis ATCC 607 at 1 mg/ml after 48 hrs by agar-well diffusion assay; type: functional; conditions: ATCC 607, 48 h, read-out: IZ
Outline: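 Quadrant-streaked eugon agar plates (broth culture diluted 1:10 in water) with 11 mm wells receiving 100 μl of 1 mg/ml compound, incubated at 37°; inhibition zone width in mm scored at 48 h and 72 h as –, +, ++, +++, ++++ (1–2, 3–6, 7–12, >13 mm); streptomycin sulfate control.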

Bacillus subtilis [23] = assay: Antibacterial activity against Bacillus subtilis ATCC 6633 after 24 hrs by twofold serial dilution method; type: functional; conditions: ATCC 6633, 24 h
Saccharomyces cerevisiae [24] = assay: Antifungal activity against Saccharomyces cerevisiae ATCC 9763 after 48 hrs by twofold serial dilution method; type: functional; conditions: ATCC 9763, 48 h
Bacillus subtilis [25] = assay: Antibacterial activity against Bacillus subtilis ATCC 6633 after 48 hrs by twofold serial dilution method; type: functional; conditions: ATCC 6633, 48 h
Saccharomyces cerevisiae [26] = assay: Antifungal activity against Saccharomyces cerevisiae ATCC 9763 after 24 hrs by twofold serial dilution method; type: functional; conditions: ATCC 9763, 24 h

Structure (SMILES) | zone of inhibition at 1000 µg/mL (Candida albicans [1]) | zone of inhibition at 1000 µg/mL (Bacillus subtilis [2]) | inhibition zone (IZ) (Trametes sanguinea [3]) | zone of inhibition at 1000 µg/mL (Candida albicans [4]) | inhibition zone (IZ) (Aspergillus niger [5]) | inhibition zone (IZ) (Saccharomyces cerevisiae [6]) | inhibition zone (IZ) (Pseudomonas aeruginosa [7]) | inhibition zone (IZ) (Pseudomonas aeruginosa [9]) | inhibition zone (IZ) (Saccharomyces cerevisiae [10]) | inhibition zone (IZ) (Escherichia coli [12]) | zone of inhibition at 1000 µg/mL [13] | inhibition zone (IZ) (Escherichia coli [14]) | zone of inhibition at 1000 µg/mL (Bacillus subtilis [16]) | inhibition zone (IZ) (Trametes sanguinea [18]) | inhibition zone (IZ) (Helminthosporium [20]) | inhibition zone (IZ) (Aspergillus niger [21]) | zone of inhibition at 1000 µg/mL [22] | zone of inhibition at 1000 µg/mL (Staphylococcus aureus [15]) | zone of inhibition at 1000 µg/mL (Staphylococcus aureus [19]) | zone of inhibition at 1000 µg/mL [8] | other results
COC(=O)CC[C@]1(C)C(C(C)=O)CC[C@@]23C[C@@H]4[C@@H](CC21)[C@@]4(C)C3 (stereo not given in full) | 1 mm | 3 mm | inactive | 1 mm | inactive | inactive | inactive | inactive | inactive | inactive | 3 mm | inactive | 7 mm | inactive | inactive | inactive | – | – | – | – | inhibition zone (IZ) [8]: inactive; inhibition zone (IZ) [11]: inactive; inhibition zone (IZ) (Staphylococcus aureus [15]): inactive; inhibition zone (IZ) (Helminthosporium [17]): inactive; inhibition zone (IZ) (Staphylococcus aureus [19]): inactive
CN[C@@H]1[C@H](O[C@H]2[C@H](O[C@H]3[C@H](O)[C@@H](O)[C@H](N=C(N)N)[C@@H](O)[C@@H]3N=C(N)N)O[C@@H](C)[C@]2(O)C=O)O[C@@H](CO)[C@H](O)[C@H]1O [STREPTOMYCIN SULFATE] | – | 7 mm | – | – | – | – | – | – | – | – | > 12 mm | – | 7 mm | – | – | – | > 12 mm | 7 mm | 7 mm | – | zone of inhibition at 1000 µg/mL (Pseudomonas aeruginosa [7]; ATCC 15442, 24 h, read-out: IZ): 7 mm; zone of inhibition at 1000 µg/mL (Pseudomonas aeruginosa [9]; ATCC 15442, 48 h, read-out: IZ): 3 mm; zone of inhibition at 1000 µg/mL (Escherichia coli [12]; ATCC 10536, 48 h, read-out: IZ): 7 mm; zone of inhibition at 1000 µg/mL (Escherichia coli [14]; ATCC 10536, 24 h, read-out: IZ): 7 mm
C[C@@H]1CC[C@@]2(C)C(CO)=CCC[C@@H]2[C@@]1(C)CCc1ccoc1 [HARDWICKIOL] | 3 mm | 3 mm | inactive | 7 mm | inactive | – | inactive | inactive | – | inactive | 7 mm | inactive | 3 mm | inactive | – | inactive | 7 mm | 3 mm | 3 mm | 7 mm | zone of inhibition at 1000 µg/mL (Saccharomyces cerevisiae [6]; ATCC 9763, 48 h, read-out: IZ): 3 mm; zone of inhibition at 1000 µg/mL (Saccharomyces cerevisiae [10]; ATCC 9763, 72 h, read-out: IZ): 3 mm; zone of inhibition at 1000 µg/mL [11]: 3 mm; zone of inhibition at 1000 µg/mL (Helminthosporium [17]): 3 mm; zone of inhibition at 1000 µg/mL (Helminthosporium [20]): 1 mm
COC(=O)C1=CCC[C@@H]2[C@@](C)(CCc3ccoc3)[C@H](C)CC[C@@]12C [HARDWICKIC ACID METHYL ESTER] | 1 mm | 1 mm | inactive | 1 mm | inactive | inactive | inactive | inactive | inactive | inactive | 1 mm | inactive | 1 mm | inactive | – | inactive | 1 mm | 1 mm | 1 mm | 1 mm | zone of inhibition at 1000 µg/mL [11]: 1 mm; zone of inhibition at 1000 µg/mL (Helminthosporium [17]): 1 mm; zone of inhibition at 1000 µg/mL (Helminthosporium [20]): 1 mm
C=C(C)[C@@H]1CC[C@@]23C[C@@H]4[C@@H](C[C@H]2[C@]1(C)CCC(=O)O)[C@@]4(C)C3 | 3 mm | 7 mm | – | 3 mm | inactive | inactive | inactive | inactive | inactive | inactive | 7 mm | inactive | > 12 mm | – | inactive | inactive | 7 mm | 7 mm | 7 mm | 3 mm | MIC (Bacillus subtilis [23]): 25 µg/mL (≈ 82.7 µM); zone of inhibition at 1000 µg/mL (Trametes sanguinea [3]; ATCC 16422, 48 h, read-out: IZ): 3 mm; MIC (Saccharomyces cerevisiae [24]): 100 µg/mL (≈ 331 µM); MIC (Bacillus subtilis [25]): 25 µg/mL (≈ 82.7 µM); zone of inhibition at 1000 µg/mL [11]: 1 mm; MIC (Saccharomyces cerevisiae [26]): 100 µg/mL (≈ 331 µM); zone of inhibition at 1000 µg/mL (Helminthosporium [17]): 1 mm; zone of inhibition at 1000 µg/mL (Trametes sanguinea [18]; ATCC 16422, 72 h, read-out: IZ): 1 mm
C=C(C)[C@@H]1CC[C@@]23C[C@@H]4[C@@H](C[C@H]2[C@]1(C)CCCO)[C@@]4(C)C3 | 1 mm | 3 mm | inactive | 1 mm | inactive | inactive | inactive | inactive | inactive | inactive | 1 mm | inactive | 3 mm | inactive | inactive | inactive | 1 mm | 1 mm | – | – | inhibition zone (IZ) [8]: inactive; inhibition zone (IZ) [11]: inactive; inhibition zone (IZ) (Helminthosporium [17]): inactive; inhibition zone (IZ) (Staphylococcus aureus [19]): inactive
C=C(C)[C@@H]1CC[C@@]23C[C@@H]4[C@@H](C[C@H]2[C@]1(C)CCC(=O)OC)[C@@]4(C)C3 | – | 1 mm | – | – | – | – | inactive | inactive | – | inactive | 1 mm | inactive | 1 mm | – | – | – | 1 mm | 1 mm | 1 mm | – | –
CN[C@@H]1[C@H](O[C@H]2[C@H](O[C@H]3[C@H](O)[C@@H](O)[C@H](N=C(N)N)[C@@H](O)[C@@H]3N=C(N)N)O[C@@H](C)[C@]2(O)C=O)O[C@@H](CO)[C@H](O)[C@H]1O [STREPTOMYCIN] | – | – | – | – | – | – | – | – | – | – | – | – | – | – | – | – | – | – | – | – | MIC (Bacillus subtilis [23]): 3.12 µg/mL (≈ 5.36 µM); MIC (Bacillus subtilis [25]): 3.12 µg/mL (≈ 5.36 µM)
